Results gathered from unrelated publications.
Target: Cyclin-dependent kinase-like 1 (CDKL1, Homo sapiens, UniProt Q00532)

Cc1cnc(Nc2ccc(C(=O)N3CCC(N4CCCC4)CC3)cc2)nc1-c1cc2ccccc2s1 — remaining binding (binding, competition with immobilised ligand; 1 µM): 50%
CNCc1ccccc1-c1csc([C@@H](C)Nc2nc(C)nc3cc(OC)c(OC)cc23)c1 — remaining binding (cell-free assay, competition with immobilised ligand; 1 µM): 93%
Nc1ncc2c(n1)-c1c([nH]c3ccc(C#CC4CC4)cc13)CCCC2 — remaining binding (binding, competition with immobilised ligand; 1 µM): 81%
O=C(NCC1CCOCC1)c1n[nH]cc1NC(=O)c1c(F)cccc1F — remaining binding (binding, competition with immobilised ligand; 1 µM): 77%
O=C(NCCCN1CCOCC1)c1ccc(Nc2nccc(-c3cc4ccccc4s3)n2)cc1 — remaining binding (binding, competition with immobilised ligand; 1 µM): 54%
C[C@@H]1CCN(c2nccc(-c3cnn4ncccc34)n2)C1 — remaining binding (binding; 1 µM): 70%
c1cncc(-c2cccc(Nc3nccc(NC4CCCCC4)n3)c2)c1 — remaining binding (binding, competition with immobilised ligand; 10 µM): 70%
C[C@H](c1ccnc(Nc2nc3ccc(-c4cc(N(C)C)ncn4)cc3[nH]2)c1)N1CCN(C(=O)CC(F)(F)F)CC1 — remaining binding (binding, competition with immobilised ligand; 0.1 µM): 100%
COc1cnc(Nc2cccc(S(N)(=O)=O)c2)nc1N1CCN(c2ccccc2)C(=O)C1 — remaining binding (binding, competition with immobilised ligand; 1 µM): 92%
CN(CCCC(F)(F)F)c1nccc(-c2cnn3ncccc23)n1 — remaining binding (binding; 1 µM): 83%
O=C1NC(c2ccccn2)Sc2ccccc21 (stereo not drawn) — remaining binding (cell-free assay, competition with immobilised ligand; 1 µM): 75%
c1cnn2ncc(-c3ccnc(N4CCC45COC5)n3)c2c1 — remaining binding (binding; 1 µM): 59%
CCN1CCN(Cc2ccc(C(=O)Nc3ccc(C)c(Oc4ccc5c(c4)CC(=O)N5)c3)cc2C(F)(F)F)CC1 — remaining binding (binding, competition with immobilised ligand; 1 µM): 100%
O=C(NCCCN1CCOCC1)c1ccc(Nc2ncc(Cl)c(-c3ccc(Cl)s3)n2)cc1 — remaining binding (binding, competition with immobilised ligand; 1 µM): 36%
F[C@@H]1CCN(c2nccc(-c3cnn4ncccc34)n2)C1 — remaining binding (binding; 1 µM): 89%
CNC(=O)Nc1ccc2c(c1)CC[C@@]21OC(=O)N(CC(=O)N(Cc2ccc(F)cc2)[C@@H](C)C(F)(F)F)C1=O — remaining binding (binding, competition with immobilised ligand; 1 µM): 86%
N[C@H]1CCN(c2nccc(-c3cnn4ncccc34)n2)C1 — remaining binding (binding; 1 µM): 80%
C[C@@H](c1cccc(C#N)c1)n1cc(Cl)cc(C(N)=O)c1=N — remaining binding (binding, competition with immobilised ligand; 1 µM): 100%
COc1cnc(Nc2cccc(S(N)(=O)=O)c2)nc1N1CCN(c2ccccc2)CC1 — remaining binding (binding, competition with immobilised ligand; 1 µM): 86%
N#Cc1ccc(Nc2ccc3[nH]c(=O)[nH]c3c2)c(Cl)c1 — remaining binding (binding, competition with immobilised ligand; 1 µM): 84%
CN(C)c1nccc(-c2cnn3ncccc23)n1 — remaining binding (binding; 1 µM): 89%
